pEC50, pIC50: −log10 of the molar value.
Experiments:
Plasmodium falciparum [1] = assay: Antimalarial activity against chloroquine-resistant Plasmodium falciparum FcB1(CQR)Colombia assessed as parasite growth inhibition; assay type: functional, organism-based
How it was run: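 Erythrocytic-stage growth inhibition in culture of chloroquine-resistant P. falciparum FcB1 (Columbia). EC50 comes from a 10-point dose-response, run only for compounds above a 60% inhibition cut-off in the 20 μM single-point screen. Values are means of at least two experiments.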

Plasmodium falciparum [2] = assay: Antimalarial activity against chloroquine-resistant Plasmodium falciparum FcB1(CQR)Colombia assessed as parasite growth inhibition at 20 uM relative to control; assay type: functional
How it was run: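 Single-point screen at 20 μM against erythrocytic stages of chloroquine-resistant P. falciparum FcB1 (Columbia) in culture. Read-out is percent parasite growth inhibition.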

[3] = Selectivity index, ratio of IC50 for human AB943 cells to IC50 for Antimalarial activity against chloroquine-resistant Plasmodium falciparum FcB1(CQR)Colombia; assay type: toxicity; settings: read-out: Selectivity Index
[4] = Cytotoxicity against human AB943 cells; assay type: cell-based
Plasmodium berghei [5] = assay: Antiplasmodial activity against Plasmodium berghei at 5 uM; assay type: functional
[6] = MRT (0 to 7 hrs) in mouse at 140 micromol/kg, po; assay type: ADME; settings: in vivo, dose 140 µmol/kg
[7] = AUC (0 to 7 hrs) in mouse at 140 micromol/kg, po; assay type: ADME; parameters: time < 7 hr, route oral, dose 140 µmol/kg; settings: in vivo, 140 µmol/kg
[8] = Tmax in mouse at 140 micromol/kg, po; assay type: ADME; settings: in vivo, dose 140 µmol/kg
hERG (KCNH2) = hERG (KCNH2) (Homo sapiens, UniProt Q12809); assay: Inhibition of human ERG at 11 uM
Sequence of hERG (KCNH2) (Q12809 whole entry): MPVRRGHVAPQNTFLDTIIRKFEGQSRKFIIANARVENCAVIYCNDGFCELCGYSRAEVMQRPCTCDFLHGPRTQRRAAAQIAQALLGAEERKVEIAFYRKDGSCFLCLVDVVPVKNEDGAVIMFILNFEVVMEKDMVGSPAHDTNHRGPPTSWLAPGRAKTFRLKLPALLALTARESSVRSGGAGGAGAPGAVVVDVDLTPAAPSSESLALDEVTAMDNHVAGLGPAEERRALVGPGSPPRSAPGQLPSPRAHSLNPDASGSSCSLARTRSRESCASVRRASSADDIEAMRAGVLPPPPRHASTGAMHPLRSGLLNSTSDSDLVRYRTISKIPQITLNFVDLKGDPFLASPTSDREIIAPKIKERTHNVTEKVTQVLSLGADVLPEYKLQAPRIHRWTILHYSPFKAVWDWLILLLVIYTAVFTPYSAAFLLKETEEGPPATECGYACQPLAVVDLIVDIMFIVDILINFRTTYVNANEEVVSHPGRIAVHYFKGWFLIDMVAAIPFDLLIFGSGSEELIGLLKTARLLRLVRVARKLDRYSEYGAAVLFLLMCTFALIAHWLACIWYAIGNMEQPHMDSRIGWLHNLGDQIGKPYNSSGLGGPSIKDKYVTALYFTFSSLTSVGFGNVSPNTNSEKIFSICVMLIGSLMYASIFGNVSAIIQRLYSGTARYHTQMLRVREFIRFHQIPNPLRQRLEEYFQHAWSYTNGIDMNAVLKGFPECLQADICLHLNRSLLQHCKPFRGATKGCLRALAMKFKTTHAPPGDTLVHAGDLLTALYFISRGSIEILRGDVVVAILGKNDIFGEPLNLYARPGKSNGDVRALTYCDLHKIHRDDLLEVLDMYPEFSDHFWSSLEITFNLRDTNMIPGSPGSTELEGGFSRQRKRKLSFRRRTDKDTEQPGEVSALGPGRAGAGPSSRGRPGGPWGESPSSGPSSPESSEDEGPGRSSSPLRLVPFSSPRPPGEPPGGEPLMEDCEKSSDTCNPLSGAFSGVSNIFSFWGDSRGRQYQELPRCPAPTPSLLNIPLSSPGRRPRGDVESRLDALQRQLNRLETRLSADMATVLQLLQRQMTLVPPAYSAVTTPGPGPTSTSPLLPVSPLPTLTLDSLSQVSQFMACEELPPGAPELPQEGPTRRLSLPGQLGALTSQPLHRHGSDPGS

Plasmodium falciparum [9] = assay: Antiplasmodial activity against Plasmodium falciparum Dd2; assay type: functional, organism-based
Plasmodium falciparum [10] = assay: Antiplasmodial activity against Plasmodium falciparum W2; assay type: functional, organism-based
[11] = Kinetic solubility of compound at pH 7.4; assay type: physicochemical; settings: buffer
Plasmodium falciparum [12] = assay: Antiplasmodial activity against Plasmodium falciparum 3D7; assay type: functional, organism-based
Plasmodium falciparum [13] = assay: Antiplasmodial activity against Plasmodium falciparum K1; assay type: functional, organism-based
Plasmodium falciparum [14] = assay: Antiplasmodial activity against Plasmodium falciparum FCR3; assay type: functional, organism-based
Plasmodium berghei [15] = assay: Antiplasmodial activity against luciferase expressing Plasmodium berghei; assay type: functional, organism-based
[16] = Cmax in mouse at 140 micromol/kg, po; assay type: ADME; parameters: route oral, dose 140 µmol/kg; settings: in vivo, 140 µmol/kg
[17] = Plasma protein binding in human; assay type: ADME, cell-free; settings: read-out: PPB

| Compound | pEC50 (Plasmodium falciparum [1]) | inhibition at 20 µM (Plasmodium falciparum [2]) [%] | also measured |
| --- | --- | --- | --- |
| O=C(CCn1c(=O)[nH]c2ccccc2c1=O)NCc1ccccc1OC(F)F | 4.49 | 63.8 | – |
| COc1ccccc1Cn1cc(CCn2c(=O)[nH]c3ccccc3c2=O)nn1 | – | 68.8 | – |
| COc1ccccc1CCNC(=O)CCn1c(=O)[nH]c2ccccc2c1=O | 5.00 | – | – |
| CC(C)CCNC(=O)CCn1c(=O)[nH]c2ccccc2c1=O | < 4.60 | – | – |
| COc1ccccc1CNC(=O)CCn1c(=O)[nH]c2ccc(Br)cc2c1=O | – | 59.8 | – |
| COc1cc(F)ccc1CNC(=O)CCn1c(=O)[nH]c2ccccc2c1=O | 5.30 | 74.8 | selectivity ratio [3]: > 20; pIC50 [4]: < 4.00 |
| CCOc1ccccc1CNC(=O)CCn1c(=O)[nH]c2ccccc2c1=O | 5.26 | 84.7 | selectivity ratio [3]: > 18.2; pIC50 [4]: < 4.00 |
| COc1ccccc1Cn1cc(Cn2c(=O)[nH]c3ccccc3c2=O)nn1 | – | 30.5 | – |
| O=C(CCn1c(=O)[nH]c2ccccc2c1=O)N1CCc2ccccc2C1 | – | 30.6 | – |
| Cn1nccc1CNC(=O)CCn1c(=O)[nH]c2ccccc2c1=O | – | 19.9 | – |
| COc1ccccc1NC(=O)CCn1c(=O)[nH]c2ccccc2c1=O | – | 53.1 | – |
| O=C(CCn1c(=O)[nH]c2ccccc2c1=O)NCc1ccccc1Cl | 4.43 | 56 | – |
| COc1ccccc1CNS(=O)(=O)CCn1c(=O)[nH]c2ccccc2c1=O | – | 21.7 | – |
| COc1ccccc1CNC(=O)CCn1c(=O)[nH]c2cc(F)c(F)cc2c1=O | – | 40.5 | – |
| COc1cc(F)c(F)cc1CNC(=O)CCn1c(=O)[nH]c2ccccc2c1=O | 4.95 | 68.3 | – |
| COc1ccccc1CNC(=O)CCn1c(=O)[nH]c2ccc(F)cc2c1=O | 4.70 | 65.4 | – |
| CC(C)CCNC(=O)CCCn1c(=O)[nH]c2ccccc2c1=O | < 4.60 | – | – |
| COc1ccccc1CNC(=O)CCCn1c(=O)[nH]c2ccccc2c1=O | 4.77 | – | – |
| O=C(CCCn1c(=O)[nH]c2ccccc2c1=O)NC1CCCC1 | – | 21.3 | – |
| COc1ccccc1CN(C)C(=O)CCn1c(=O)[nH]c2ccccc2c1=O | – | 41.8 | – |
| O=C(CCn1c(=O)[nH]c2ccccc2c1=O)NCc1ccccc1OC(F)(F)F | 5.17 | 72.5 | selectivity ratio [3]: > 14.7; pIC50 [4]: < 4.00 |
| COc1ccccc1CCNC(=O)CCCn1c(=O)[nH]c2ccccc2c1=O | 5.11 | – | – |
| O=C(CCn1c(=O)[nH]c2ccccc2c1=O)NCc1ccccc1O | – | 17.1 | – |
| COc1ccccc1CNC(=O)CCn1c(=O)[nH]c2ncccc2c1=O | – | 52.4 | – |
| O=C(CCn1c(=O)[nH]c2ccccc2c1=O)NCc1nc2ccccc2[nH]1 | – | 38.1 | – |
| O=C(CCn1c(=O)[nH]c2ccccc2c1=O)NC1CCCC1 | – | 32.9 | – |
| COc1ccc(CNC(=O)CCn2c(=O)[nH]c3ccccc3c2=O)c(OC)c1 | – | 28 | – |
| COc1ccccc1CNC(=O)CCn1c(=O)[nH]c2ccccc2c1=O | 6.40 | – | selectivity ratio [3]: > 250; Activity (Plasmodium berghei [5]): 23%; MRT last [6]: 3.01 h; pIC50 [4]: < 4.00; AUC(0-t) at 7 h [7]: 0.0729 µM·h; Tmax [8]: 0.25 h; inhibition at 11 µM (hERG (KCNH2)): 19%; pEC50 (Plasmodium falciparum [9]): 7.15; pEC50 (Plasmodium falciparum [10]): 7.15; Kinetic_solubility [11]: Insoluble; pEC50 (Plasmodium falciparum [12]): 7.15; pEC50 (Plasmodium falciparum [13]): 7.15; pEC50 (Plasmodium falciparum [14]): 7.15; pIC50 (Plasmodium berghei [15]): 7.36; Cmax [16]: 21.3 nM; fraction unbound [17]: < 0.05 |
| COc1ccccc1CNC(=O)CCn1c(=O)[nH]c2ccsc2c1=O | – | – | Activity (Plasmodium berghei [5]): 27%; inhibition at 11 µM (hERG (KCNH2)): 5%; pEC50 (Plasmodium falciparum [9]): 7.15; pEC50 (Plasmodium falciparum [10]): 7.15; Kinetic_solubility [11]: Soluble; pEC50 (Plasmodium falciparum [12]): 7.15; pEC50 (Plasmodium falciparum [13]): 7.15; pEC50 (Plasmodium falciparum [14]): 7.15; pIC50 (Plasmodium berghei [15]): 7.25; fraction unbound [17]: > 0.05 |

— ChEMBL document CHEMBL4840368, “Structure-activity relationship and molecular modelling studies of quinazolinedione derivatives MMV665916 as potential antimalarial agent” (Bioorg Med Chem, 2021)
